Among all 130,000 compounds or so, about 1,000 (0.77%) were called active. Roughly 1% stayed inconclusive and do not appear here.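 The calls were made as follows: active = activation at 2 µM above a set limit, confirmed on inspection of the cell images; inconclusive = above the set limit but not confirmed on image inspection; inactive = the rest.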 The sample as a whole holds a higher share of actives than the screen did.
Assay: insulin gene promoter stimulation in islet cells – imaging, TRM-6 cells, eGFP reporter, cell count, primary screen (AID 1296);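 as to activation: share of cells whose green reporter signal exceeds an intensity cutoff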;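 as to normalized cell count: cells counted after 48 h compound exposure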
Conditions: at 2 µM; activation: stronger effect = higher value, plate-scaled: unstimulated 0, stimulated control 100; normalized cell count: measured here: cell count (toxicity)
Summary of the method: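 System – human fetal islet-derived TRM-6 cells with tamoxifen-inducible insulin promoter–eGFP reporter · Amount – 1,000 cells per well · Schedule – overnight tamoxifen, then two-day compound incubation at 37 °C · Detection – high-content imaging of fixed cells with Hoechst nuclear stain · Read-out – percent cells above green-intensity threshold, converted to percent activation versus plate controls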

Structure (SMILES) | activation | normalized cell count [%]
COc1ccc(C2CC(c3cccs3)Nc3nnnn32)cc1 (stereo not given) | -78.6% (inactive) | 120
COCCNC(=S)c1ccc(OC)cc1 | 433% (active) | 62.5
N#C/C(=C/c1ccc(N2CCOCC2)o1)C(=O)N1CCOCC1 | 7.69% (inactive) | 59.4
CC(=O)c1cc(-c2ccccc2)n(CCC(=O)NC2CCCCCC2)c1C | 5.71% (inactive) | 127
CCOc1ccc(N2C(=O)Nc3ccccc3C2(O)C(=O)NCc2ccco2)cc1 (stereo not given) | 0% (inactive) | 74.7
Cc1nn(-c2ccccc2)c(C)c1/C=C/C(=O)OC(C)C(N)=O (stereo not given) | -68.8% (inactive) | 181
CC1C/C(=N/NC(=O)c2cccs2)CC(C)(C)C1 (stereo not given) | 7.25% (inactive) | 112
Cc1c(C(=O)N2CCOCC2)[nH]c2ccc(OCc3ccccc3)cc12 | 104% (active) | 126
OC1CSc2nc3ccccc3n2C1 (stereo not given) | 0% (inactive) | 81.8
O=C(Nc1ccccc1)N1CCN(Cc2ccccc2)CC1 | 4.22% (inactive) | 57.8
Cc1ccc(NC(=O)c2ccn(C(=O)Nc3ccccc3)n2)c(C)c1 | 0% (inactive) | 123
CN=C1S/C(=C\c2ccc(Sc3ccc(Cl)cc3)o2)C(=O)N1C | -2.7% (inactive) | 43.5
Cc1ccc2c(NC(=O)C3CC3)cccc2n1 | 140% (active) | 109
CC(C)C[C@@H](N)c1nnc(SCC(=O)c2ccc(Cl)cc2)o1 | 533% (active) | 62.6
COC(=O)c1ccc(C(=O)OC)c(NC(=S)N2CCN(c3ccc(F)cc3)CC2)c1 | 403% (active) | 89.4
Cn1nccc1CNC(=O)c1ccnn1C | 7.69% (inactive) | 127
Cn1nc(-c2ccc(N3CCOCC3)c(NC(=O)c3ccccc3)c2)c2ccccc2c1=O | 0% (inactive) | 95.6
CCNc1nc(NC(C)C)nc(N2CC(=O)N(CC(=O)OCC)C2=N)n1 | 344% (active) | 69.4
O=C(Nc1ccccc1C(=O)NCCCn1ccnc1)c1ccc(Cl)cc1Cl | 289% (inactive) | 61.3
CCOC(=O)NN1C(=O)c2ccccc2NC1c1ccccc1O (stereo not given) | 2.78% (inactive) | 107
COc1ccc(C(=O)N/N=c2\oc3ccccc3cc2C(N)=O)cc1 | 0% (inactive) | 70.8
Cc1ccc(C(C)(C)C)c(OCCCCN2CCCC2)c1 | -1.96% (inactive) | 97.2
CN(C)c1nnnn1-c1ccc(Cl)cc1 | 0% (inactive) | 128
Cc1nn(-c2ccccn2)c2c1C(c1ccncc1)C1=C(CC(C)(C)CC1=O)N2 (stereo not given) | -6.9% (inactive) | 120
CCCn1c(=S)[nH]c2ccc(C(F)(F)F)cc21 | 205% (active) | 78
CCCN1CC=C2C(C#N)=C(N)C(C#N)(C#N)C(c3cc(OC)ccc3OC)C2C1 (stereo not given) | 178% (active) | 123
Cc1ccc(S(=O)(=O)NC(=O)COc2ccccc2C)cc1 | -81.2% (inactive) | 150
Cc1ccccc1C(OCCN(C)C)C1CCCCC1 (stereo not given) | -9.38% (inactive) | 72.9

Structure (SMILES) | activation | normalized cell count [%]
Cc1cccc(NC(=O)COc2ccccc2C)n1 | 406% (active) | 56.6
Cc1cccc(NC(=O)C2CC(=O)OC23CCCC3)c1 (stereo not given) | 7.14% (inactive) | 75.4
O=C(Nc1ccccc1N1CCCCC1)c1cccc(F)c1 | 5.71% (inactive) | 92.9
CCCC(=O)C1CCN(Cc2ccccc2)CC1 | 0% (inactive) | 122
COc1ccc(S(=O)(=O)N2CCC(C(=O)N3CCc4ccccc4C3)CC2)cc1OC | 8.7% (inactive) | 157
CCC(C)NC(=O)c1nn(C)c(=O)c2ccccc12 (stereo not given) | -5.56% (inactive) | 169
Cc1ccc(C(=O)CSc2nc3ccccc3c(=O)n2N)o1 | -5.26% (inactive) | 137
COc1ccc(N(C(=O)c2ccc(C)cc2)S(=O)(=O)c2cccs2)cc1 | 3.85% (inactive) | 171
O=C(Cc1coc2ccc3ccccc3c12)NCc1cccs1 | -2.94% (inactive) | 153
O=C(COC(=O)c1cc(S(=O)(=O)N2CCCCC2)ccc1Cl)NCc1ccco1 | -5.56% (inactive) | 260
Cc1cccc(-n2cc(CN3CCN(C(=O)c4ncn[nH]4)CC3)c(-c3cccc(F)c3)n2)c1 | 0% (inactive) | 108
CC(CNC(=O)c1ccc(N)cc1)NC(=O)c1ccc(N)cc1 (stereo not given) | 2.33% (inactive) | 108
Nc1ccc(-n2nncc2-c2ccco2)cc1 | 406% (active) | 53.5
N#Cc1ccc(Oc2cc(C(F)(F)F)nc(-c3ccccn3)n2)cc1 | -9.09% (inactive) | 91.7
O=C(CN(c1cccc(Cl)c1)S(=O)(=O)c1ccccc1)NN=C1CCCC1 | -5.88% (inactive) | 82.1
CCCc1nc2c([nH]1)C(c1cccnc1)C(C#N)=C(N)O2 (stereo not given) | -6.67% (inactive) | 147
CCCCOc1ccc(C(=O)NN2CCN(C)CC2)cc1 | 0% (inactive) | 149
Cc1ccc(/C=C(\C#N)C(=O)Nc2cccc3ncccc23)o1 | 2.7% (inactive) | 106
O=C(NCN1CCN(CCO)CC1)c1cnccn1 | 6.67% (inactive) | 83.1
Cc1ccccc1NC(=O)C(C)c1ccc(-c2ccccc2)c(F)c1 (stereo not given) | -2.7% (inactive) | 168
COC(=O)[C@H]1Cc2cnoc2C[C@]1(C)C(=O)O | 0% (inactive) | 176
CC(=O)NCCC(=O)Nc1nc(C)c(Cc2ccc3c(c2)OCO3)s1 | 0% (inactive) | 42.1
COc1cccc(NC(=O)CN(C)C(C)C(=O)Nc2ccc(C#N)cc2)c1 (stereo not given) | 8.11% (inactive) | 96.1
COc1ccc(N2CCN(C(=O)COc3ccc4c(C)cc(=O)oc4c3)CC2)cc1 | -8.33% (inactive) | 132
Cc1cccc(C(=O)Nc2ccc(CC(=O)O)cc2)c1 | 226% (inactive) | 56.2
CN1CCN(C(=O)/C(=C\c2ccc3c(c2)OCO3)NC(=O)c2cccs2)CC1 | -8.33% (inactive) | 121
CC(C)(C)N1CC(c2nc3ccccc3n2Cc2ccc(F)cc2)CC1=O (stereo not given) | 80% (active) | 127

Reference: PubChem BioAssay AID1296 (Columbia University Molecular Screening Center, 2008)
